This is a sample that favours compounds with a hit; in the whole collection about 1.8% have one here.
NSD2 HMT inh – NSD2 histone methyltransferase inhibitors, primary screen, biochemical, AlphaScreen, single concentration, set 2. inhibition, % at 12.5 µM. NSD2 peptide methylation, 120 min. 310,000 compounds, 0.54% hits. AID 743445, 2014; in the data active = inhibition above about 50%
Target sequence (O96028 whole entry, looked up): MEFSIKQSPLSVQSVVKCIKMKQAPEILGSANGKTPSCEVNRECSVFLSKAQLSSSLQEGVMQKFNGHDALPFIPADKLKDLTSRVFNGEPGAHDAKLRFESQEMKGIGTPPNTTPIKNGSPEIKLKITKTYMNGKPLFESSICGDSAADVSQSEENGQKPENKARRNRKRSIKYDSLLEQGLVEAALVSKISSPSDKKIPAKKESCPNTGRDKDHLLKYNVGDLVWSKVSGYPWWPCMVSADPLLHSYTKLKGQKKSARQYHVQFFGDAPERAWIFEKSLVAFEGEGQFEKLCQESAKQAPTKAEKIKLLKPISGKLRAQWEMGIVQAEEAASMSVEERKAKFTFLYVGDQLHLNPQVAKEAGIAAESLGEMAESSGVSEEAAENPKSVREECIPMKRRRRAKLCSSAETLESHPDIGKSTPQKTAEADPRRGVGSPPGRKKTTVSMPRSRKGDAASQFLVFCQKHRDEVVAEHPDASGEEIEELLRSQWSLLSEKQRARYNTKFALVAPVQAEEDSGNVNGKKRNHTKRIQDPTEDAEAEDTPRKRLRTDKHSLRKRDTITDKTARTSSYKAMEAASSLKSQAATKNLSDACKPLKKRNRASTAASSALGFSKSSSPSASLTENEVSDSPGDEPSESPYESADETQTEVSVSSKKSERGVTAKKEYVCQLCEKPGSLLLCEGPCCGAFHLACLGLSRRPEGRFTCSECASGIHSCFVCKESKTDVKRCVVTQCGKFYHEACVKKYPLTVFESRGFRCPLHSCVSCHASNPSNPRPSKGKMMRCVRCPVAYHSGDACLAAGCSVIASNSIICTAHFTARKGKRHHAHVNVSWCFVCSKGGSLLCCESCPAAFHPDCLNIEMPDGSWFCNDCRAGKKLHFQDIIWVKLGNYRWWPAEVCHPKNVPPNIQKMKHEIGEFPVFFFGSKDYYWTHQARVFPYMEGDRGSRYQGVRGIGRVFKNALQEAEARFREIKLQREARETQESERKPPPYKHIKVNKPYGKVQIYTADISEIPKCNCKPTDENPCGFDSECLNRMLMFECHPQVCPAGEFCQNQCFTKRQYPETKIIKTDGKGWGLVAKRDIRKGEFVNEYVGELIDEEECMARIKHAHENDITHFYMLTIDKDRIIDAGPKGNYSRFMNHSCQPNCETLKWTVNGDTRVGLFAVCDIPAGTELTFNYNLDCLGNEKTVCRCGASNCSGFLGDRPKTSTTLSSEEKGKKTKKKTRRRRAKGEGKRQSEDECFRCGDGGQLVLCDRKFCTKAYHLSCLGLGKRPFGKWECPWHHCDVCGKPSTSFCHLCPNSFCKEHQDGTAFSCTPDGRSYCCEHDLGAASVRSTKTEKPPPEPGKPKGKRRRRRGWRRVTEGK
UHRF1 MBD2 ctr – UHRF1 methylated DNA binding inhibitors, primary screen, counter-screen for MBD2 inhibitor project, biochemical, TR-FRET, human UHRF1, single concentration; E3 ubiquitin-protein ligase UHRF1 (Homo sapiens), Q96T88; 370,000 compounds, 0.75% hits; inhibition, % at 4.4 µM; UHRF1 binding to methylated oligo; AID 687016, 2013; in the data active = inhibition above about 21%;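 note: UHRF1 SRA domain binding a hemimethylated CpG hairpin DNA probe; 0% = median of test compound wells and 100% = reference inhibitor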
MBD2 inh – inhibitors of MBD2 binding to methylated DNA, primary screen, biochemical, TR-FRET, DNA-binding domain, human. MBD2 binding to methylated oligonucleotide. 370,000 compounds, 0.31% hits. inhibition, % at 4.4 µM. Methyl-CpG-binding domain protein 2 (Homo sapiens), Q9UBB5; in the data active = inhibition above about 13%
LEDGF integ inh – blockers of LEDGF/p75-dependent integrase strand transfer – biochemical, TR-FRET, high throughput, primary screen. HIV-1 integrase (with human LEDGF/p75). TR-FRET IN-LEDGF/p75 DNA integration, Eu/Cy5. inhibition, % at 3.7 µM. 370,000 compounds, 0.64% hits;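 active = inhibition above the screen-wide mean plus 3 SD, cut at about 13% in these data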;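 note: signal is the Cy5 over europium emission ratio at 671 and 618 nm; 0% = plate median of compound wells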
TDP2 absorb – human TDP2 enzyme inhibitors, primary screen, biochemical, epi absorbance, recombinant enzyme; Tyrosyl-DNA phosphodiesterase 2 (Homo sapiens), O95551; T5PNP hydrolysis, p-nitrophenol absorbance 415 nm; inhibition, % at 12.8 µM; 370,000 compounds, 0.34% hits; AID 720702, 2013;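 active = inhibition above the mean of all tested compounds plus 3 SD, set per campaign, cut at about 25% in these data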;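 note: 0% = DMSO with enzyme and 100% = buffer with substrate but no TDP2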
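test system = human TDP2 enzyme | input = TDP2 enzyme at 120 nM final | medium = 50 mM Tris-HCl pH 7.5 with Mg2+, KCl, DTT, BSA | also added = T5PNP substrate, 5 mM | times = 2 h at 37 °C | technique = epi absorbance | benchmarks = high control without enzyme, low control DMSO plus TDP2 | replication = each compound tested once, singlicate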
Casp6 inh – human caspase-6 inhibitors, primary screen, biochemical, VEID-R110 fluorescence, single point, set 2. P55212. purified caspase-6, Z-VEID-R110 cleavage fluorescence. inhibition, % at 12.5 µM. 350,000 compounds, 0.53% hits. AID 686996, 2013;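 active = mean inhibition across replicates at least about 35%, with every replicate also reaching that limit, limit read from the data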;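 note: 0% = median of neutral control wells and 100% = no fluorescence left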
An asterisk follows results filed as active; x = no result shown; ! = not confirmed by another sample.

SMILES	NSD2 HMT inh	UHRF1 MBD2 ctr	MBD2 inh	LEDGF integ inh	TDP2 absorb	Casp6 inh
CCCCCNC(=O)C(c1cccc2ccccc12)n1c(=O)c(-c2ccccc2)nc2ccccc21 (centres undefined)	x	74*	-1	1	0	1
COc1cccc(Oc2ccc(OC)cc2C(=O)O)c1	14	26*	6	1	3	6
COc1ccccc1Cc1c(-c2ccc(Cl)cc2)nc2ccc(C)cn12	x	21*	5	-1	-5	3
Cc1ccc(C)c(N2N=C(C(=O)OCc3nnc(-c4cccs4)o3)CCC2=O)c1	4	2	0	-9	-22	4
O=S(=O)(c1cccc2cccnc12)N1CCN(c2ccc(F)cc2)CC1	0	-1	0	-2	6	42*
CO[C@@H]1CN(C)C(=O)c2cc(NS(C)(=O)=O)ccc2OC[C@H](C)N(C)C[C@H]1C	x	x	x	x	x	-4
O=C(N/N=C\c1ccc([N+](=O)[O-])o1)c1cncc(Br)c1	0	2	3	11	4	39*
Cc1cc(C)cc(OCC(=O)NC2CCCc3ccccc32)c1 (centres undefined)	-2	21*	-1	0	3	x
Cc1ccccc1N1CCN(C2CCCN(C(=O)c3csc(C(C)C)n3)C2)CC1 (centres undefined)	4	1	0	15*	-2	2
C[C@H](CO)N1C[C@H](C)[C@H](CN(C)C(=O)Nc2ccccc2)Oc2c(cccc2N(C)C)C1=O	x	x	x	x	x	2
CN1c2ccc(-c3ccccc3)cc2[C@@H]2[C@@H](CCN2C(=O)c2ccc3c(c2)OCO3)[C@@H]1CO	x	x	x	x	x	-5
COc1cnc(-c2ccccn2)nc1Oc1ccccc1	1	6	12	2	0	8
CC1CCN(CCc2nc3cc(NC(=O)COc4ccccc4)ccc3n2C)CC1	4	26*	12	-3	4	-9
COc1ccc(Cl)cc1NC(=O)CN1CCN(S(=O)(=O)c2ccc(F)cc2)CC1	-2	4	5	-4	-11	3
CCC(=O)Nc1ccc2c(c1)C(=O)N(C)C[C@H](OC)[C@H](C)CN(CC1CC1)[C@@H](C)CO2	x	x	x	x	x	3
CCCC(=O)Nc1ccc2c(c1)OC[C@@H](C)N(C(=O)CC)C[C@@H](C)[C@H](OC)CN(C)C2=O	x	x	x	x	x	-2
Cc1cccc(C)c1NC(=O)C(C1CC1)n1c(=O)c(-c2ccco2)nc2ccccc21 (centres undefined)	x	-5	3	1	5	36*
COc1ccc(S(=O)(=O)N(C)C[C@H]2OCCCC[C@H](C)Oc3ccc(NC(=O)NC(C)C)cc3C(=O)N([C@@H](C)CO)C[C@H]2C)cc1	x	x	x	x	x	0
O=C(NCCc1ccncc1)[C@@H]1[C@@H](CO)[C@@H]2Cn3c(ccc(-c4ccc(F)cc4)c3=O)[C@H]1N2	x	x	x	x	x	-5
CCN1CCN(Cc2ccc(NC(=O)c3ccc(C)c(NC(=O)N4CCNC4=O)c3)cc2C(F)(F)F)CC1	x	23*!	11	1	1	-1
Cc1csc2c(=O)sc(NC(=O)c3ccco3)nc12	0	-1	0	3	-5	5
CCCN1CNC(=S)N(c2ccccc2C)C1	1	3	-4	2	6	56*
COc1cc(C(=O)N2CCN(C(=O)CC(C)C)CC2)cc(OC)c1OC	-2	31*	9	-3	0	4
NNC(=O)c1oc2nc(-c3ccc(Cl)cc3)cc(-c3ccccc3)c2c1N	3	-4	10	-3	11	-1
CC(=O)N=C1SC2CS(=O)(=O)CC2N1c1c(Cl)cccc1Cl (centres undefined)	-2	24*	-2	-2	0	x
CN(CC(=O)Nc1ccccc1Cl)C(=O)COC(=O)c1cccs1	-4	-1	5	1	3	0
